Measurements: ChEMBL document CHEMBL1145966, “Orally active analogues of the dopaminergic prodrug 6-(N,N-di-n-propylamino)-3,4,5,6,7,8-hexahydro-2H-naphthalen-1-one: synthesis and pharmacological activity” (J Med Chem, 2003)
pKi: −log10 of the molar value.

Key:
D(2) dopamine receptor = D(2) dopamine receptor (Bos taurus, UniProt P20288); experiment: Binding affinity of compound for Dopamine receptor D2 using [3H]N-0437
D(1A) dopamine receptor = D(1A) dopamine receptor (Bos taurus, UniProt Q95136); experiment: Binding affinity of compound for Dopamine receptor D1 using [3H]-SCH- 23390
Sequence of D(1A) dopamine receptor (Q95136 whole entry): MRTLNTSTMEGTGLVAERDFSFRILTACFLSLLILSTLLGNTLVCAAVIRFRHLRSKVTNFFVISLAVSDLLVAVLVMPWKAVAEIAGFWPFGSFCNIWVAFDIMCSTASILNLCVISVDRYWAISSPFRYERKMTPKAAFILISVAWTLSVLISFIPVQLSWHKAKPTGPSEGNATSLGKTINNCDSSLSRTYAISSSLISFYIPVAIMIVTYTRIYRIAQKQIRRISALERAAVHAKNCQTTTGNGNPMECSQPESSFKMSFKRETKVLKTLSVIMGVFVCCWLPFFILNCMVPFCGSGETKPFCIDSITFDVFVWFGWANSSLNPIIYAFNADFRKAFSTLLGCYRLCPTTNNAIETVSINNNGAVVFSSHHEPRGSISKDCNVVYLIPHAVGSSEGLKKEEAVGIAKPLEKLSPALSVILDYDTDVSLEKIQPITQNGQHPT
Method in brief: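 Rat striatal membranes; inhibition of 0.20 nM [3H]SCH23390 binding at D1 sites, following Hyttel et al. Ki in nM, n = 3, SEM < 10%.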

Rattus norvegicus [1] = experiment: Total full contralateral turn in rat was observed at a dose of 0.3 mg kg-1 administered perorally; type: functional; details: route oral
Rattus norvegicus [2] = experiment: Total full contralateral turn in rat was observed at a dose of 1.0 mg kg-1 administered perorally; type: functional; details: route oral
Rattus norvegicus [3] = experiment: Total full contralateral turn in rat was observed at a dose of 0.1 mg kg-1 administered perorally; type: functional; details: route oral

Sequence of D(2) dopamine receptor (P20288 whole entry): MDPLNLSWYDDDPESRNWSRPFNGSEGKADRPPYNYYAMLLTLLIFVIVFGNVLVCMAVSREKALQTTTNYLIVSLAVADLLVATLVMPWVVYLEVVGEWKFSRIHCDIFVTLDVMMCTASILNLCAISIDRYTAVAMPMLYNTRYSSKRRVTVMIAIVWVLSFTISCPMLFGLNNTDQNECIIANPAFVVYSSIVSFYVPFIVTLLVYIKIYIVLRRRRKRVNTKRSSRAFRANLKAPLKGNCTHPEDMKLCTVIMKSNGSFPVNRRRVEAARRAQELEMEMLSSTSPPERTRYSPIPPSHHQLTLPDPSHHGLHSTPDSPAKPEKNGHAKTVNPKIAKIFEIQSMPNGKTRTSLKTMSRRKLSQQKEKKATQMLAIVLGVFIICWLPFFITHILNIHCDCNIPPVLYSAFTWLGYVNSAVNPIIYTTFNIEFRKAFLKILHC

Row | SMILES | pKi (D(2) dopamine receptor) | pKi (D(1A) dopamine receptor) | Total turns (Rattus norvegicus [1]) | Total turns (Rattus norvegicus [2]) | Total turns (Rattus norvegicus [3])
1 | CCCN(CCC)[C@@H]1Cc2cccc(O)c2C[C@H]1C | 8.52 | 8.96 |  |  | 
2 | CCCN(CCC)C1CCC2=C(C1)CC(C)(C)CC2=O (racemic) |  |  | 23 | 204 | 
3 | CCCN(CC)C1CCC2=C(CCCC2=O)C1 (racemic) |  |  | 8901 |  | 4840
4 | CCCN(CCc1cccs1)[C@H]1CCc2c(ccc(O)c2O)C1 (racemic) | 8.22 | 6.96 |  |  | 
5 | CCCN(CCc1cccs1)C1CCC2=C(CCCC2=O)C1 (racemic) |  |  |  | 503 | 262
6 | C#CCN(C)C1CCC2=C(CCCC2=O)C1 (racemic) |  |  | 513 |  | 713
7 | CCCN(C)C1CCC2=C(CCCC2=O)C1 (racemic) |  |  | 5740 |  | 2928
8 | CCCN(CCCF)C1CCC2=C(CCCC2=O)C1 (racemic) |  |  | 5194 | 7540 | 
9 | CCCN(CCC)[C@H]1CCC2=C(CCCC2=O)C1 (racemic) |  |  | 5354 | 8787 | 2312
10 | CCCN(CCc1cccs1)[C@H]1CCc2c(O)cccc2C1 (racemic) [ROTIGOTINE] | 7.82 | 6.30 |  |  | 
